Diaph inh CS – diaphorase inhibitors and chemical oxidizers, primary screen, counter-screen for diaphorase-coupled primary assays, biochemical, uHTS, resorufin fluorescence. diaphorase resazurin-to-resorufin fluorescence, NADH, 16 min; bacterial (C. kluyveri) enzyme, not human. inhibition, % at 20 µM. 190,000 compounds, 0.69% hits;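 active = primary screen inhibition at 20 µM above a set limit, cut at about 50% in these data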;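 also: plate controls were DMSO with full reaction for no effect and wells lacking NADH for full effect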
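material = Clostridium kluyveri diaphorase enzyme | amount = 0.14 U/mL diaphorase, enzyme working solution | schedule = incubation 16 min, room temperature | detection = fluorescence of resorufin formed from resazurin, Ex 544/Em 590 nm | benchmarks = positive control minus NADH, DMSO neutral control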
Diaphorase act – compounds boosting diaphorase resazurin reduction – biochemical, uHTS, resorufin fluorescence, counter-screen for diaphorase-coupled primary assays, primary screen. Diaphorase/resazurin coupled assay, 16 min; stronger effect = higher value; 1 = vehicle wells, 0 = NADH-free wells. activation factor at 20 µM. 190,000 compounds, 0.005% hits;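 active = diaphorase activity raised at least twofold by the compound at 20 µM; inactive = activation factor below 2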
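System – purified diaphorase enzyme from Clostridium kluyveri · Input – enzyme 0.07 U/mL final · Also added – final NADH 0.114 mM, resazurin 0.1 mM · Measured by – fluorescence of resorufin, 544 nm excitation, 590 nm emission · Timing – 16 min enzyme reaction, ambient temperature · Measure – resorufin increase flagging diaphorase activators or reducers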
PfG6PD inh – PfG6PD enzyme inhibitors, primary screen, biochemical, fluorescence intensity, uHTS | glucose-6-phosphate dehydrogenase-6-phosphogluconolactonase (Plasmodium falciparum 3D7) | PfGluPho enzyme, NADPH resazurin-diaphorase fluorescence | inhibition, % at 20 µM | 350,000 compounds, 0.78% hits | AID 504690, 2011;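 active = inhibition reaching at least a set limit at 20 µM in the primary screen, cut at about 59% in these data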;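 also: 0% = DMSO wells with substrate and 100% = DMSO wells lacking glucose-6-phosphate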
G6PDH CS – L. mesenteroides G6PDH inhibitors, counter-screen for G6PDH-coupled screening assays, biochemical, Leuconostoc mesenteroides enzyme; inhibition, % at 5 µM; Purified L. mesenteroides G6PDH, diaphorase/resazurin coupled fluorescence, 45 min; 200,000 compounds, 0.12% hits; glucose-6-phosphate dehydrogenase [Leuconostoc mesenteroides]
DTT redox prof – compounds producing H2O2 with reducing agent – biochemical, NIH compound library profiling, artefact control for MLSCN library redox annotation, primary screen. DTT-dependent redox cycling H2O2, phenol red/HRP absorbance; 100% = 100 µM peroxide control, 0% = buffer. activation, % at 10 µM. 200,000 compounds, 0.03% hits;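 active = activation of at least 50% relative to the plate's high and low controls in the primary single-dose screen; inactive = activation below 50%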;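 also: compound incubated with DTT at 0.8 mM final as the reducing agent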
L major viab – Leishmania major promastigote growth inhibition, primary screen. Leishmania major promastigotes, resazurin fluorescence viability. inhibition, % at 10 µM. 200,000 compounds, 9% hits. AID 1063, 2008;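 also: promastigotes grown with compound for 44 hours at 28 °C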
The depositor's hits bear a star; · = no result shown. The full list was thinned out, with hits kept by preference. Rule as the data show it, unless noted: active = inhibition above about 50%; inactive = the rest.

SMILES | Diaph inh CS | Diaphorase act | PfG6PD inh | G6PDH CS | DTT redox prof | L major viab
O=C(Nc1ccc2c(c1)CCCN2C(=O)c1cccs1)c1c(F)cccc1Cl | · | · | 1 | · | · | ·
CC1CN(C(=O)c2cc(Br)c(Br)s2)CC(C)O1 (centres undefined) | · | · | 2 | · | · | ·
CCOCCc1c(O)nc(SCC(=O)N2CCOCC2)[nH]c1=O | · | · | 0 | · | · | ·
O=C(Nc1ccccc1Cl)c1ccc([N+](=O)[O-])o1 | · | · | 20 | · | · | ·
O=C(N/N=C/c1ccc(Br)s1)c1ccncc1 | 8 | 0.9 | -12 | 2 | 0 | -6
Cc1nc2c(C(=O)NCCc3ccccc3Cl)c[nH]n2c(=O)c1Cl | 65* | 0.4 | -9 | 0 | 0 | -5
Cn1c(Oc2ccc(F)cc2)c(C=O)c2ccccc21 | 4 | 1 | 1 | 2 | -1 | 1
NC(=O)COc1ncn(-c2ccccc2)n1 | 13 | 0.9 | -9 | 6 | 0 | 1
Cc1c(Cl)cccc1NC(=O)COC(=O)Cn1cnc2c1c(=O)n(C)c(=O)n2C | · | · | 11 | · | · | ·
O=C(CCCn1c(=S)[nH]c2cc3c(cc2c1=O)OCO3)N1CCc2ccccc2C1 | 42 | 0.6 | -4 | 10 | 3 | 0
Cc1cc(C)nc(N/N=C2/CCCC/C2=C\c2ccccc2)n1 | 17 | 0.8 | 24 | 2 | 0 | 100*
Cc1[nH]n(C(N)=S)c(=O)c1N=Nc1cc(-c2ccc(Br)cc2)[nH]n1 | 48 | 0.5 | -20 | -9 | -2 | 57*
NS(=O)(=O)c1cccc(NS(=O)(=O)c2ccc(/C=C/C(=O)OCC(=O)c3ccccc3)cc2)c1 | 22 | 0.8 | -22 | 0 | -2 | -9
CCOc1ccc(S(=O)(=O)Nc2ccccc2C(=O)Nc2ccccc2N2CCOCC2)cc1 | 30 | 0.7 | -17 | -2 | 2 | 19
CCOc1ccc(C(=O)NCc2ccco2)cc1OC | · | · | 2 | · | · | ·
COC(=O)C1=C(C)N(C)C(=O)NC1c1cc2c(cc1[N+](=O)[O-])OCO2 (centres undefined) | 59* | 0.4 | 30 | 10 | 0 | 5
COc1ccc(CN2CCN(CCCc3ccccc3)C(CCO)C2)c(O)c1 (centres undefined) | · | · | -5 | · | · | ·
O=C(Nc1sc2c(c1C(=O)O)CCC2)c1cccs1 | 26 | 0.7 | 38 | 0 | 2 | -1
Cc1ccc2nc(-c3ccc(SCC(=O)Nc4nc(C)cs4)nc3)[nH]c2c1 | 14 | 0.9 | 15 | -17 | 0 | 53*
COc1ccc(/C=N/Nc2nnc(Cc3ccc(OC)c(OC)c3)c(=O)[nH]2)cc1OC | 6 | 0.9 | -24 | 19 | 0 | 81*
COc1ccc(NC(=S)N(CCc2c(C)[nH]c3ccccc23)Cc2cccnc2)cc1 | 2 | 1 | 4 | 8 | 0 | 100*
COc1cc(/C=C2/C(=O)NN(c3cccc(F)c3)C2=O)ccc1OC(=O)c1ccco1 | 20 | 0.8 | -12 | -12 | 1 | -1
CCN1CCN(S(=O)(=O)c2cc(OCC(=O)NC3CCCCC3)c(C)cc2Cl)CC1 | 15 | 0.8 | -16 | 2 | -2 | 15
Sc1ccccc1N=Cc1cccs1 | · | · | 29 | · | · | ·
COc1cccc(NC(=O)CN(C)C(=O)/C=C/c2ccc3ccccc3n2)c1 | · | · | 0 | · | · | ·
SMILES | Diaph inh CS | Diaphorase act | PfG6PD inh | G6PDH CS | DTT redox prof | L major viab
CCOc1ccc(CN2CCN(Cc3[nH]c4ccc(OC)cc4c3C)CC2CCO)cc1 (centres undefined) | · | · | -18 | 10 | 1 | 57*
Cc1nn(C(=O)c2ccco2)c(C)c1Sc1ccc(Cl)cc1 | 14 | 0.9 | -4 | 17 | 0 | 4
CCCCNCCCOc1ccc(C)cc1Br | 10 | 0.9 | -5 | 8 | -1 | 90*
Cc1cc(=O)n2[nH]c(-c3ccc(C(C)(C)C)cc3)cc2n1 | 19 | 0.8 | -16 | 9 | 0 | 100*
CN1C2CCC1/C(=C\c1ccccc1)C(=O)/C2=C\c1ccccc1 | 5 | 1 | 2 | 4 | -3 | 94*
CN(C)S(=O)(=O)c1ccc2[nH]cc(/C=C/c3nc4ccccc4c(=O)n3-c3ccccc3)c2c1 | 20 | 0.8 | 5 | 13 | 1 | 21
C=CCNC(=S)N/N=C(\C)c1ccccn1 | -12 | 1.1 | 37 | 10 | 0 | 100*
COc1ccc(C)cc1NC(=O)C(=O)NNC(=O)c1ccco1 | 21 | 0.8 | -22 | -5 | -2 | -8
COC(=O)c1ccc(-c2noc(CN3C[C@H]4CC[C@H]3C4)n2)cc1 | 9 | 0.9 | -3 | 13 | -1 | 98*
CCOc1ccccc1Nc1ccnc2cc(Cl)ccc12 | 19 | 0.8 | 13 | 10 | -1 | 53*
COc1ccc2c(Cl)c(C(=O)N/N=C/c3c(C)[nH]c4ccccc34)sc2c1 | 40 | 0.6 | 4 | -43 | 1 | 100*
c1ccc(CN2CCN(c3nc4ccccc4s3)CC2)cc1 | · | · | -5 | · | · | ·
Cn1c(CN2CCCCC2)nc2cc(NS(=O)(=O)c3ccc(Cl)cc3)ccc21 | 1 | 1 | -8 | 2 | -3 | 66*
C=CC(=O)Nc1cccc(N(C)c2ccnc(Nc3ccc(N4CCN(C)CC4)cc3)n2)c1 | · | · | 66* | · | · | ·
CC(C)NC(=O)Nc1ccc2c(c1)C(=O)N([C@H](C)CO)C[C@H](C)[C@@H](CN(C)Cc1ccc(C(F)(F)F)cc1)OCCCC[C@H](C)O2 | · | · | 25 | · | · | ·
COc1ccc(OC)c(-n2c(SCC(=O)Nc3cc(C)on3)nnc2-c2c[nH]c3ccccc23)c1 | 8 | 0.9 | 1 | 0 | -1 | 100*
O=C(NC(=S)Nc1ccc(N2CCCC2)cc1)c1ccccc1[N+](=O)[O-] | 8 | 0.9 | -3 | -2 | 0 | 54*
O=C(c1ccco1)N1CCN(C(c2ccc(Cl)cc2)c2nnnn2Cc2ccccc2)CC1 (centres undefined) | 8 | 0.9 | -14 | -4 | -3 | 85*
CCOC(=O)c1ccc(NC(=O)c2cccc(S(=O)(=O)N3c4ccccc4CC3C)c2)s1 (centres undefined) | 19 | 0.8 | -2 | -7 | -1 | 99*
COc1ccc(Cn2c(-c3ccc(C)cc3)nc3c(c(=O)c4ccccc4n3C)c2=O)cc1 | 12 | 0.9 | -18 | -1 | 1 | 88*
CCN(c1ccccc1)S(=O)(=O)c1ccc(C(=O)Nc2nnc(COC)o2)cc1 | 8 | 0.9 | -34 | 2 | -5 | 3
CCCNc1nc(=S)n(-c2ccccc2)c(C)c1C(C)=O | 40 | 0.6 | -5 | 2 | 13 | -6
